30 compounds from ChEMBL document CHEMBL1133447, “Inhibition of protein synthesis by didemnins: cell potency and SAR” (J Med Chem, 2000) can be followed below.

For the assay, the species on record is Oryctolagus cuniculus. Briefly: In vitro inhibition of protein synthesis in tobacco mosaic virus mRNA-encoded proteins in rabbit reticulocyte lysate. The class given is functional. In a few lines: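 Cell-free translation in rabbit reticulocyte lysate programmed with tobacco mosaic virus mRNA. Protein synthesis was measured as [³⁵S]methionine incorporation into the encoded proteins across a range of inhibitor concentrations, and IC50 was derived from the concentration dependence.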

Starred links: 1 amine or outer side, 2 acyl side, 3 side chain; linkers in the order of their positions; H or OH if unused. Positions of bridges follow the written chain, without caps; N, C: chain ends. Non-standard residues stand in square brackets, D forms with d. Residues, ends and D or L forms follow the SMILES beside them. ξ: configuration not given here. *: point of attachment. X1 = CC[C@H](C)[C@@H](N[*:1])[C@@H](O)CC(=O)O[C@H](C(=O)[C@H](C)C(=O)[*:2])C(C)C; Benzoyl(4-benzoyl) = O=C(c1ccccc1)c1ccc(C(=O)*)cc1; X2 = CC[C@H](C)[C@@H](N[*:1])[C@@H](O)CC(=O)[*:2]; Propanoyl(3-(4-MeO-Ph)) = COc1ccc(CCC(=O)*)cc1; NMeY = CN[C@@H](Cc1ccc(O)cc1)C(=O)O; NMeL = CN[C@@H](CC(C)C)C(=O)O; dHica = CC(C)C[C@@H](O)C(=O)O; dNMeL = CN[C@H](CC(C)C)C(=O)O; pGlu = O=C1CC[C@@H](C(=O)O)N1; NMeV = CN[C@H](C(=O)O)C(C)C; Hiv = CC(C)[C@H](O)C(=O)O; NMeA = CN[C@@H](C)C(=O)O; Lac = C[C@H](O)C(=O)O; OBn = c1ccc(CO*)cc1; Ahx = NCCCCCC(=O)O; ξP = O=C(O)C1CCCN1; βAla = NCCC(=O)O Bounds are passed on as bounds.

Regarding `CC[C@H](C)[C@H]1NC(=O)[C@@H](NC(=O)[C@@H](CC(C)C)N(C)C(=O)[C@@H]2CCCN2C(=O)[C@H](C)O)[C@@H](C)OC(=O)[C@@H]2CCc3ccccc3N2C(=O)[C@@H]2CCCN2C(=O)[C@H](CC(C)C)NC(=O)[C@@H](C)C(=O)[C@H](C(C)C)OC(=O)C[C@@H]1O`, it took 2.7 µM to reach half-maximal inhibition (IC50).
Next, `COc1ccc(C[C@H]2C(=O)N[C@@H](C)C(=O)N(C)[C@H]3Cc4ccc(cc4)Oc4cc(ccc4OC)C[C@@H](C(=O)N[C@H](C)C(=O)N[C@@H](C)C(=O)N2C)N(C)C3=O)cc1`: 0.05 µM; `CC[C@H](C)[C@H]1NC(=O)[C@@H](NC(=O)[C@@H](CC(C)C)N(C)C(=O)C2C=CCN2C(=O)OC(C)(C)C)[C@@H](C)OC(=O)[C@H](Cc2ccc(OC)cc2)N(C)C(=O)C2CCCN2C(=O)[C@H](CC(C)C)NC(=O)[C@@H](C)C(=O)[C@H](C(C)C)OC(=O)C[C@@H]1O` (stereo not given in full): 5.3 µM.
Take `COc1ccc(C[C@H]2C(=O)O[C@H](C)[C@H](NC(=O)[C@@H](CC(C)C)N(C)C(=O)[C@@H]3CCCN3C(=O)[C@H](C)O)C(=O)N[C@H](C(C)C)[C@@H](O)CC(=O)O[C@@H](C(C)C)C(=O)[C@H](C)C(=O)N[C@@H](CC(C)C)C(=O)N3CCC[C@H]3C(=O)N2C)cc1`: inhibition was half-maximal at 3 µM (IC50). Compared with the last compound, the IC50 is about 1.8-fold lower.
The figure for `C/C1=C\[C@H](C)C[C@H](C)OC(=O)C[C@H](c2ccc(O)cc2)NC(=O)[C@@H](Cc2c(Br)[nH]c3ccccc23)N(C)C(=O)[C@H](C)NC(=O)[C@@H](C)C1` [JASPAMIDE] is greater than 500 µM; for `CC[C@H](C)[C@@H]1NC(=O)[C@@H]2CCCN2C(=O)[C@@H](CC(C)C)OC(=O)CCNC(=O)[C@H](C)N(C)C(=O)[C@H](C(C)C)N(C)C1=O` (cyclo(I[NMeV][NMeA][βAla][dHica]P)) it is greater than 1000 µM; for `CC[C@H](C)[C@H]1NC(=O)[C@@H](NC(=O)[C@@H](CC(C)C)N(C)C(=O)CNC(=O)c2ccc(C(=O)c3ccccc3)cc2)[C@@H](C)OC(=O)[C@H](Cc2ccc(OC)cc2)N(C)C(=O)C2CCCN2C(=O)[C@H](CC(C)C)NC(=O)[C@@H](C)C(=O)[C@H](C(C)C)OC(=O)C[C@@H]1O` (stereo not given in full) ({Benzoyl(4-benzoyl)}-G[dNMeL]T[X1]L[ξP][NMeY](Me); ester 3-C) it is 4.5 µM.
On to `COc1ccc(C[C@@H](C(=O)O[C@H](C)[C@H](NC(=O)[C@@H](CC(C)C)N(C)C(=O)[C@@H]2CCCN2C(=O)[C@H](C)O)C(=O)N2CCCCNC(=O)[C@H](C)C(=O)[C@H](C(C)C)OC(=O)C[C@H](O)[C@H]2CC(C)C)N(C)C(C)=O)cc1`, for which the IC50 (commonly the concentration that inhibits the measured activity by half) is greater than 1000 µM.
Next, `CC[C@H](C)[C@H]1NC(=O)[C@@H](NC(=O)[C@@H](CC(C)C)N(C)C(=O)[C@@H]2CCCN2C(=O)[C@H](C)OC(C)=O)[C@@H](C)OC(=O)[C@H](Cc2ccc(OC)cc2)N(C)C(=O)[C@@H]2CCCN2C(=O)[C@H](CC(C)C)NC(=O)[C@@H](C)C(=O)[C@H](C(C)C)OC(=O)C[C@@H]1OC(C)=O`: 10 µM; `COc1ccc(C[C@H]2C(=O)O[C@H](C)[C@H](NC(=O)[C@@H](CC(C)C)N(C)C(=O)C3CCCN3C(=O)[C@H](C)O)C(=O)N[C@H](C(C)C)[C@@H](O)CC(=O)O[C@@H](C(C)C)C(=O)[C@H](C)C(=O)N[C@@H](CC(C)C)C(=O)N3CCCC3C(=O)N2C)cc1` (stereo not given in full): 1 µM; `C[C@@H]1C[C@@H]([C@H](O)CC2CC(=O)NC(=O)C2)C(=O)[C@@H](C)C1` [CYCLOHEXIMIDE]: 5 µM.
As for `CSCC[C@H](N)C(=O)N[C@@H](CCC(=O)O)C(=O)N[C@@H](Cc1c[nH]cn1)C(=O)N[C@@H](Cc1ccccc1)C(=O)N[C@@H](CCCN=C(N)N)C(=O)N[C@@H](Cc1c[nH]c2ccccc12)C(=O)NCC(=O)O`, the IC50 stood at 4 µM. This IC50 and that of the compound before are within 1.5-fold of each other.
The figure for `CC[C@H](C)[C@H]1NC(=O)[C@@H](NC(=O)[C@@H](CC(C)C)N(C)C(=O)C2CCCN2)[C@@H](C)OC(=O)[C@H](Cc2ccc(OC)cc2)N(C)C(=O)C2CCCN2C(=O)[C@H](CC(C)C)NC(=O)[C@@H](C)C(=O)[C@H](C(C)C)OC(=O)C[C@@H]1O` (stereo not given in full) is 4.3 µM; for `CC[C@H](C)[C@H]1NC(=O)[C@@H](NC(=O)[C@@H](CC(C)C)NC)[C@@H](C)OC(=O)[C@H](Cc2ccc(OC)cc2)N(C)C(=O)C2CCCN2C(=O)[C@H](CC(C)C)NC(=O)[C@@H](C)C(=O)[C@H](C(C)C)OC(=O)C[C@@H]1O` (stereo not given in full) it is 5.4 µM.
Next, `C=CCOC(=O)N[C@@H](CC(C)C)C(=O)N1CCC[C@H]1C(=O)N(C)[C@@H](Cc1ccc(OC)cc1)C(=O)O[C@H](C)[C@H](NC(=O)[C@@H](CC(C)C)N(C)C(=O)[C@@H]1CCCN1C(=O)[C@H](C)O)C(=O)OCC[Si](C)(C)C`: 112 µM; `COc1ccc(C[C@@H](C(=O)NCCNC(=O)[C@H](CC(C)C)N(C)C(=O)[C@@H]2CCCN2C(=O)[C@H](C)O)N(C)C(=O)C2CCCN2C(=O)[C@H](CC(C)C)NC(=O)[C@@H](C)NC(=O)OCc2ccccc2)cc1` (stereo not given in full): 275 µM.
Next, `CC[C@H](C)[C@H]1NC(=O)[C@@H](NC(=O)[C@@H](CC(C)C)N(C)C(=O)c2ccc(C(=O)c3ccccc3)cc2)[C@@H](C)OC(=O)[C@H](Cc2ccc(OC)cc2)N(C)C(=O)C2CCCN2C(=O)[C@H](CC(C)C)NC(=O)[C@@H](C)C(=O)[C@H](C(C)C)OC(=O)C[C@@H]1O` (stereo not given in full) ({Benzoyl(4-benzoyl)}-[dNMeL]T[X1]L[ξP][NMeY](Me); ester 2-C): 4 µM; `O=C(O)C1=CC(=C(c2ccc(O)c(C(=O)O)c2)c2ccc(O)c(C(=O)O)c2)C=CC1=O` [AURINTRICARBOXYLIC ACID]: 10 µM; `C=C(NC(=O)C(=C)NC(=O)c1ccc2c(n1)-c1coc(n1)C(=C)NC(=O)C(=C)NC(=O)c1nc(oc1C)C(=C)NC(=O)C(C(C)(C)O)NC(=O)C(=C)NC(=O)c1nc(oc1C)/C(=C/C)NC(=O)C(C(C)O)NC(=O)c1csc-2n1)C(N)=O` (stereo not given) [BERNINAMYCIN]: 600 µM.
`CC[C@H](C)[C@H](NC(=O)[C@H](Cc1ccccc1)NC(=O)[C@H](C)NC(=O)[C@H](CC(=O)O)NC(=O)[C@H](CCCCN)NC(=O)[C@H](CO)NC(=O)[C@@H]1CCCN1C(=O)[C@@H]1CCC(=O)N1)C(=O)NCC(=O)N[C@@H](CC(C)C)C(=O)N[C@@H](CCSC)C(N)=O` [ELEDOISIN] ([pGlu]PSKDAFIGLM-NH2) gave an IC50 of 500 µM.
Next, H-ELNFTPNWGT-NH2: greater than 1000 µM; `CC[C@H](C)[C@H]1NC(=O)[C@@H](NC(=O)[C@@H](CC(C)C)N(C)C(=O)C2C=CCN2)[C@@H](C)OC(=O)[C@H](Cc2ccc(OC)cc2)N(C)C(=O)C2CCCN2C(=O)[C@H](CC(C)C)NC(=O)[C@@H](C)C(=O)[C@H](C(C)C)OC(=O)C[C@@H]1O` (stereo not given in full): 4.3 µM.
Next, `CC(=O)O[C@H](C)[C@H](NC(=O)[C@H](CC(C)C)N(C)C(=O)[C@@H]1CCCN1C(=O)[C@H](C)O)C(=O)OCc1ccccc1` (H-[Lac]P[NMeL]T(Ac)-OBn): 276 µM; `CC(=O)O[C@H]1C[C@@]2(C)[C@@H](C[C@@H](O)[C@H]3[C@@]4(C)CC[C@@H](O)[C@@H](C)[C@@H]4CC[C@@]32C)/C1=C(\CCC=C(C)C)C(=O)O` [FUSIDIC ACID]: 400 µM.
Next, `COc1ccc(C[C@H]2C(=O)N[C@@H](C)C(=O)N(C)[C@@H]3C(=O)N(C)[C@@H](Cc4ccc(O)c(c4)Oc4ccc(cc4)[C@@H]3O)C(=O)N[C@@H](C)C(=O)N[C@@H](C)C(=O)N2C)cc1` [BOUVARDIN]: 0.1 µM; `CC[C@H](C)[C@H]1NC(=O)[C@@H](NC(=O)[C@@H](CC(C)C)N(C)C(=O)C2CCCN2C(=O)[C@H](C)O)[C@@H](C)OC(=O)[C@H](CC(C)C)N(C)C(=O)C2CCCN2C(=O)[C@H](CC(C)C)NC(=O)[C@@H](C)C(=O)[C@H](C(C)C)OC(=O)C[C@@H]1O` (stereo not given in full): 9 µM.
`CC[C@H](C)[C@H]1NC(=O)[C@@H](NC(=O)[C@@H](CC(C)C)N(C)C(=O)[C@@H]2CCCN2C(=O)[C@H](C)O)[C@@H](C)OC(=O)[C@H](Cc2ccc(OC)cc2)N(C)C(=O)[C@@H]2CCCN2C(=O)[C@H](CC(C)C)NC(=O)[C@H](C(C)C)OC(=O)C[C@@H]1O` (H-[Lac]P[dNMeL]T[X2][Hiv]LP[NMeY](Me); ester 4-C) displayed an IC50 of 1.3 µM. Compared with the last compound, the IC50 is about 6.9-fold lower.
Next, `CC[C@H](C)[C@H]1NC(=O)[C@@H](NC(=O)[C@@H](CC(C)C)N(C)C(=O)CCCCCNC(=O)c2ccc(C(=O)c3ccccc3)cc2)[C@@H](C)OC(=O)[C@H](Cc2ccc(OC)cc2)N(C)C(=O)C2CCCN2C(=O)[C@H](CC(C)C)NC(=O)[C@@H](C)C(=O)[C@H](C(C)C)OC(=O)C[C@@H]1O` (stereo not given in full) ({Benzoyl(4-benzoyl)-Ahx}-[dNMeL]T[X1]L[ξP][NMeY](Me); ester 2-C): 24 µM.
With `CC[C@H](C)[C@H]1NC(=O)[C@@H](NC(=O)[C@@H](CC(C)C)N(C)C(=O)C2CCCN2C(=O)[C@H](C)O)[C@@H](C)OC(=O)[C@H](Cc2ccccc2)N(C)C(=O)C2CCCN2C(=O)[C@H](CC(C)C)NC(=O)[C@@H](C)C(=O)[C@H](C(C)C)OC(=O)C[C@@H]1O` (stereo not given in full), half-maximal inhibition (IC50) was put at 2.5 µM.
Next, `COc1ccc(CCC(=O)O[C@H](C)[C@H](NC(=O)[C@H](CC(C)C)N(C)C(=O)[C@@H]2CCCN2C(=O)[C@H](C)O)C(=O)OCc2ccccc2)cc1` (H-[Lac]P[NMeL]T(Propanoyl(3-(4-MeO-Ph)))-OBn): 405 µM.
